Experimental data collected from several papers.
Target: Serine/threonine-protein kinase NIM1 (NIM1K, Homo sapiens, UniProt Q8IY84)

Compound | read-out | method | tested at | remaining binding [%]
O=C(Nc1cccnn1)N1CCC(=Cc2cccc(Oc3ccc(C(F)(F)F)cn3)c2)CC1 | cell-free assay | competition with immobilised ligand | 1 µM | 100
Cc1cnc(Nc2ccc(C(=O)N3CCC(N4CCCC4)CC3)cc2)nc1-c1cc2ccccc2s1 | binding | competition with immobilised ligand | 1 µM | 22
Cc1nc(C2CCN(C(=O)c3ccc(OC(F)(F)F)cc3N)CC2)c2ncc(N3CCN(C)CC3)cc2n1 | cell-free assay | competition with immobilised ligand | 1 µM | 89
F[C@@H]1CCN(c2nccc(-c3cnn4ncccc34)n2)C1 | binding |  | 1 µM | 100
Nc1ncc2c(n1)-c1c([nH]c3ccc(C#CC4CC4)cc13)CCCC2 | binding | competition with immobilised ligand | 1 µM | 61
COc1cccc(CNC(=O)c2nc3scc(COCc4ccc(C(=O)O)cc4)c3c(=O)[nH]2)c1 | cell-free assay | competition with immobilised ligand | 1 µM | 100
O=C(NCCCN1CCOCC1)c1ccc(Nc2ncc(Cl)c(-c3ccc(Cl)s3)n2)cc1 | binding | competition with immobilised ligand | 1 µM | 20
CC1CCCN1c1nccc(-c2cnn3ncccc23)n1 (stereo not shown) | binding |  | 1 µM | 95
O=C(c1ccc(Nc2ncc(Cl)c(-c3ccc(Cl)s3)n2)cc1)N1CCC(N2CCCC2)CC1 | binding | competition with immobilised ligand | 1 µM | 6.3
CN(c1nccc(-c2cnn3ncccc23)n1)C1CC1 | binding |  | 1 µM | 100
CC1=C(C#N)[C@@H](c2ccc3[nH]nc(C)c3c2)C(C#N)=C(c2ccc(Cl)cc2)N1 | cell-free assay | competition with immobilised ligand | 1 µM | 100
C=CC(=O)N1CCC(C(=O)NCC(=O)N2CCN(c3nc(-c4cnc(N)nc4C(F)F)nc(N4CCOCC4)n3)CC2)CC1 | binding | competition with immobilised ligand | 1 µM | 100
O=C(Nc1c[nH]nc1C(=O)NC1CCNCC1)c1cc(F)cc(F)c1 | binding | competition with immobilised ligand | 1 µM | 100
Cc1cnn2ncc(-c3ccnc(N(C)C)n3)c2c1 | binding |  | 1 µM | 92
CNC(=O)[C@@H]1CC[C@@H](n2c(-c3ccc4cnccc4c3)nc3ccc(C(=O)NCc4cccc(C(N)=O)c4)cc32)C1 | binding | competition with immobilised ligand | 1 µM | 100
CCN1CCN(Cc2ccc(C(=O)Nc3ccc(C)c(Oc4ccc5c(c4)CC(=O)N5)c3)cc2C(F)(F)F)CC1 | binding | competition with immobilised ligand | 1 µM | 100
Cc1cc(-n2nc(Cc3cc(F)cc(C(F)(F)F)c3)nc2C)ccc1C(N)=O | cell-free assay | competition with immobilised ligand | 1 µM | 100
CN(CCCC(F)(F)F)c1nccc(-c2cnn3ncccc23)n1 | binding |  | 1 µM | 100
COc1ccc2c(c1)O[C@H](c1ccc(OC)c(OC)c1)C[C@@H]2NC(=O)C1(c2ccc3c(c2)OC(F)(F)O3)CC1 | cell-free assay | competition with immobilised ligand | 1 µM | 84
FC(F)(F)Oc1cccc(-c2cnc3ccc(-c4ccncc4)nn23)c1 | cell-free assay | competition with immobilised ligand | 5 µM | 87
C[C@H]1CCN(c2nccc(-c3cnn4ncccc34)n2)C1 | binding |  | 1 µM | 82
CC(=O)C1=C(C)N(c2cccc(C(F)(F)F)c2)C(=O)N[C@@H]1c1ccc(C#N)nc1 | cell-free assay | competition with immobilised ligand | 1 µM | 83.5
